Reference: ChEMBL document CHEMBL5058577, “EUbOPEN Chemogenomics Library 2 (Multiplex)” (2022)

Test system: HEK-293T
Assay: Multiplex assay against HEK293T
Type: toxicity, cell-based
Settings: human
Summary of the method: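 At seeding, live cells were stained with Hoechst33342, BioTracker Green Microtubule Cytoskeleton Dye, MitoTracker Red and Annexin V Alexa Fluor 680. After compound addition they were imaged on a CQ1 microscope at 37°C and 5% CO2, and CellPathfinder machine-learning gating sorted them into Hoechst high-intensity objects or normal cells, with normal cells further split into healthy, pyknosed or fragmented nuclei and pyknosed cells into mitotic or apoptotic. Tubulin, mitochondrial-mass and membrane-permeability phenotypes are given as per cents of cells with healthy nuclei.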

[1] = 12 h, 1 µM, compound concentration 1 uM, replicate 1
[2] = 12 h, 1 µM, compound concentration 1 uM, replicate 2
[3] = 12 h, 10 µM, compound concentration 10 uM, replicate 1
[4] = 12 h, 10 µM, compound concentration 10 uM, replicate 2
[5] = 24 h, 1 µM, compound concentration 1 uM, replicate 1
[6] = 24 h, 1 µM, compound concentration 1 uM, replicate 2
[7] = 24 h, 10 µM, compound concentration 10 uM, replicate 1
[8] = 24 h, 10 µM, compound concentration 10 uM, replicate 2
[9] = 48 h, 1 µM, compound concentration 1 uM, replicate 1
[10] = 48 h, 1 µM, compound concentration 1 uM, replicate 2
[11] = 48 h, 10 µM, compound concentration 10 uM, replicate 1
[12] = 48 h, 10 µM, compound concentration 10 uM, replicate 2

For `Cc1ccccc1C(=O)Nc1ccc(C(=O)N2CCCC(N(C)C)c3ccccc32)cc1.Cl` (centres undefined), the “Population Apoptotic (%)” value [1] was 18%, the “Population Fragmented Nuclei (%)” value [1] was 6% and the “Population Healthy Nuclei (%)” value [1] was 80%. For the same molecule, the “Population Hoechst High Intensity Objects (%)” value [1] was 8%, the “Population Membrane Permeable-Phenotype (%)” value [1] was 0% and the “Population Mitochondria Different-Phenotype (%)” value [1] was 51%. The “Population Mitotic Cells (%)” value [1] was 81%, the “Population Normal (%)” value [1] was 91% and the “Population Pyknosed Nuclei (%)” value [1] was 12%. The “Population Tubulin-Different-Phenotype (%)” value [1] was 33%, the “Total Cell Count” value [1] was 519 and the “Population Apoptotic (%)” value [2] was 53%. For the same molecule, the “Population Fragmented Nuclei (%)” value [2] was 5%, the “Population Healthy Nuclei (%)” value [2] was 79% and the “Population Hoechst High Intensity Objects (%)” value [2] was 6%. For the same molecule, the “Population Mitochondria Different-Phenotype (%)” value [2] was 72%, the “Population Mitotic Cells (%)” value [2] was 46% and the “Population Normal (%)” value [2] was 93%. For the same molecule, the “Population Pyknosed Nuclei (%)” value [2] was 14%, the “Population Tubulin-Different-Phenotype (%)” value [2] was 29% and the “Total Cell Count” value [2] was 412. For the same molecule, the “Population Apoptotic (%)” value [3] was 53%, the “Population Fragmented Nuclei (%)” value [3] was 6% and the “Population Healthy Nuclei (%)” value [3] was 70%. The “Population Hoechst High Intensity Objects (%)” value [3] was 8%, the “Population Membrane Permeable-Phenotype (%)” value [3] was 0% and the “Population Mitochondria Different-Phenotype (%)” value [3] was 74%. For the same molecule, the “Population Mitotic Cells (%)” value [3] was 46%, the “Population Normal (%)” value [3] was 91% and the “Population Pyknosed Nuclei (%)” value [3] was 22%. The “Population Tubulin-Different-Phenotype (%)” value [3] was 60%, the “Total Cell Count” value [3] was 233 and the “Population Apoptotic (%)” value [4] was 64%. For the same molecule, the “Population Fragmented Nuclei (%)” value [4] was 8%, the “Population Healthy Nuclei (%)” value [4] was 72% and the “Population Hoechst High Intensity Objects (%)” value [4] was 15%. For the same molecule, the “Population Mitochondria Different-Phenotype (%)” value [4] was 82%, the “Population Mitotic Cells (%)” value [4] was 35% and the “Population Normal (%)” value [4] was 84%. For the same molecule, the “Population Pyknosed Nuclei (%)” value [4] was 18%, the “Population Tubulin-Different-Phenotype (%)” value [4] was 61% and the “Total Cell Count” value [4] was 285. For the same molecule, the “Population Apoptotic (%)” value [5] was 31%, the “Population Fragmented Nuclei (%)” value [5] was 11% and the “Population Healthy Nuclei (%)” value [5] was 79%. For the same molecule, the “Population Hoechst High Intensity Objects (%)” value [5] was 5%, the “Population Membrane Permeable-Phenotype (%)” value [5] was 0% and the “Population Mitochondria Different-Phenotype (%)” value [5] was 28%. The “Population Mitotic Cells (%)” value [5] was 68%, the “Population Normal (%)” value [5] was 94% and the “Population Pyknosed Nuclei (%)” value [5] was 8%. The “Population Tubulin-Different-Phenotype (%)” value [5] was 17%, the “Total Cell Count” value [5] was 727 and the “Population Apoptotic (%)” value [6] was 30%. For the same molecule, the “Population Fragmented Nuclei (%)” value [6] was 5%, the “Population Healthy Nuclei (%)” value [6] was 83% and the “Population Hoechst High Intensity Objects (%)” value [6] was 4%. For the same molecule, the “Population Mitochondria Different-Phenotype (%)” value [6] was 52%, the “Population Mitotic Cells (%)” value [6] was 69% and the “Population Normal (%)” value [6] was 95%. The “Population Pyknosed Nuclei (%)” value [6] was 11%, the “Population Tubulin-Different-Phenotype (%)” value [6] was 19% and the “Total Cell Count” value [6] was 567. For the same molecule, the “Population Apoptotic (%)” value [7] was 41%, the “Population Fragmented Nuclei (%)” value [7] was 8% and the “Population Healthy Nuclei (%)” value [7] was 70%. For the same molecule, the “Population Hoechst High Intensity Objects (%)” value [7] was 7%, the “Population Membrane Permeable-Phenotype (%)” value [7] was 0% and the “Population Mitochondria Different-Phenotype (%)” value [7] was 71%. For the same molecule, the “Population Mitotic Cells (%)” value [7] was 58%, the “Population Normal (%)” value [7] was 92% and the “Population Pyknosed Nuclei (%)” value [7] was 21%. For the same molecule, the “Population Tubulin-Different-Phenotype (%)” value [7] was 46%, the “Total Cell Count” value [7] was 268 and the “Population Apoptotic (%)” value [8] was 44%. The “Population Fragmented Nuclei (%)” value [8] was 7%, the “Population Healthy Nuclei (%)” value [8] was 73% and the “Population Hoechst High Intensity Objects (%)” value [8] was 14%. The “Population Mitochondria Different-Phenotype (%)” value [8] was 83%, the “Population Mitotic Cells (%)” value [8] was 55% and the “Population Normal (%)” value [8] was 85%. For the same molecule, the “Population Pyknosed Nuclei (%)” value [8] was 18%, the “Total Cell Count” value [8] was 285 and the “Population Apoptotic (%)” value [9] was 13%. For the same molecule, the “Population Fragmented Nuclei (%)” value [9] was 13%, the “Population Healthy Nuclei (%)” value [9] was 78% and the “Population Hoechst High Intensity Objects (%)” value [9] was 2%. For the same molecule, the “Population Membrane Permeable-Phenotype (%)” value [9] was 1%, the “Population Mitochondria Different-Phenotype (%)” value [9] was 24% and the “Population Mitotic Cells (%)” value [9] was 86%. For the same molecule, the “Population Normal (%)” value [9] was 97%, the “Population Pyknosed Nuclei (%)” value [9] was 8% and the “Population Tubulin-Different-Phenotype (%)” value [9] was 17%. The “Total Cell Count” value [9] was 1095, the “Population Apoptotic (%)” value [10] was 34% and the “Population Fragmented Nuclei (%)” value [10] was 10%. For the same molecule, the “Population Healthy Nuclei (%)” value [10] was 82%, the “Population Hoechst High Intensity Objects (%)” value [10] was 4% and the “Population Membrane Permeable-Phenotype (%)” value [10] was 0%. The “Population Mitochondria Different-Phenotype (%)” value [10] was 30%, the “Population Mitotic Cells (%)” value [10] was 65% and the “Population Normal (%)” value [10] was 95%. For the same molecule, the “Population Pyknosed Nuclei (%)” value [10] was 6%, the “Population Tubulin-Different-Phenotype (%)” value [10] was 14% and the “Total Cell Count” value [10] was 722. The “Population Apoptotic (%)” value [11] was 55%, the “Population Fragmented Nuclei (%)” value [11] was 10% and the “Population Healthy Nuclei (%)” value [11] was 69%. The “Population Hoechst High Intensity Objects (%)” value [11] was 6%, the “Population Membrane Permeable-Phenotype (%)” value [11] was 0% and the “Population Mitochondria Different-Phenotype (%)” value [11] was 69%. The “Population Mitotic Cells (%)” value [11] was 44%, the “Population Normal (%)” value [11] was 93% and the “Population Pyknosed Nuclei (%)” value [11] was 20%. For the same molecule, the “Population Tubulin-Different-Phenotype (%)” value [11] was 49%, the “Total Cell Count” value [11] was 283 and the “Population Apoptotic (%)” value [12] was 63%. For the same molecule, the “Population Fragmented Nuclei (%)” value [12] was 9%, the “Population Healthy Nuclei (%)” value [12] was 77% and the “Population Mitochondria Different-Phenotype (%)” value [12] was 72%. The “Population Mitotic Cells (%)” value [12] was 36%, the “Population Pyknosed Nuclei (%)” value [12] was 12% and the “Population Tubulin-Different-Phenotype (%)” value [12] was 41%. For the same molecule, the “Total Cell Count” value [12] was 314.
